Source: PubChem (several laboratories)
GRK2 aptamer HTS – human GRK2 inhibition via aptamer displacement | bead flow cytometry, FAM-aptamer displacement from GRK2 | inhibition of aptamer binding, % at 10 µM | 330,000 compounds, 0.59% hits;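 active = inhibition of aptamer binding above 40%, roughly 3 SD of noise, on plates passing a quality check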;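 also: median bead fluorescence of bound FAM aptamer so fluorescent compounds give negative values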
Target sequence (P25098 whole entry, looked up): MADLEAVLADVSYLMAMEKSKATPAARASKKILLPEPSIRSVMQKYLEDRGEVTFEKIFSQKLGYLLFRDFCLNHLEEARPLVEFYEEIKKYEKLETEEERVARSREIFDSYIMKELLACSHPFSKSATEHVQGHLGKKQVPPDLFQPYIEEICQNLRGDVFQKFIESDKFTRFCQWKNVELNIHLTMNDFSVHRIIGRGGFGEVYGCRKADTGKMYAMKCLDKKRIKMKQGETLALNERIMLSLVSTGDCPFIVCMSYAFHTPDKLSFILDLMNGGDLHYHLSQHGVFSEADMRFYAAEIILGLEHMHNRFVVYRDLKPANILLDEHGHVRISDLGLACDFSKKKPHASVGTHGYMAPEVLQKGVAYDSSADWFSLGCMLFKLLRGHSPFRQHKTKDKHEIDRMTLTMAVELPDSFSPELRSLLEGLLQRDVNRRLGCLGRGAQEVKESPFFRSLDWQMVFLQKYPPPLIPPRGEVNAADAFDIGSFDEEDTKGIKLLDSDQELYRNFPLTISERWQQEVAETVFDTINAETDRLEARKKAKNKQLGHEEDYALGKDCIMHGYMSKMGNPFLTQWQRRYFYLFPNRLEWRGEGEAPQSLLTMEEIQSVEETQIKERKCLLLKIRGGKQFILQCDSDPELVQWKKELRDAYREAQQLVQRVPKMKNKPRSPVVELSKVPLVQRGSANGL
T cell modulator – T cell immune modulation candidate; 2C CD8+ T cell-vesicle binding, flow cytometry; active compounds read low; response (vesicle binding), % at 7 µM; 330,000 compounds, 0.068% hits; AID 2052;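 active = response, share of CD8 T cells binding vesicles, and their 90th percentile fluorescence all below set limits, cut at about 80% in these data, passing the limit was not always enough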;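 also: values below 100% mean blocked vesicle binding to the CD8+ T cells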
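Material: murine 2C transgenic CD8+ T lymphocytes / Also added: QL9-peptide-loaded Drosophila micro-vesicles bearing Ld, ICAM-1 and B7-1 / Schedule: binding step 1.5 h, 37 °C, antibody labelling 20 min, ice / Signal: flow cytometry, PE anti-B7-1 (FL2) versus Alexa647 anti-CD8 (FL8), PFA-fixed / Evaluation: percent CD8+ FL2 mean versus row control / Benchmarks: naked versus QL9-loaded vesicles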
aDG glyco up – alpha-DG glycosylation activation | Pro5-aDG cells, alpha-DG glycosylation AlphaScreen (IIH6); 0% Pro5, 100% B10-LARGE cell signal | activation, % at 10 µM | 360,000 compounds, 0.22% hits | AID 624168;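 active = activation of at least 8% versus controls, or a plate z-score of at least 8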;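 also: Pro5 are CHO cells carrying HIG-tagged alpha-DG that lacks glycosylation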
proCasp3 act – procaspase-3 (human) activation. AID 463141. 330,000 compounds, 0.11% hits. P42574. recombinant procaspase-3 D3A, Ac-DEVD-pNA absorbance 405 nm. activation, % at 8.5 µM;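 active = activation above the mean of all tested compounds plus 3 SD, cut at about 21% in these data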;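 also: 0% = DMSO alone and 100% = DMSO wells spiked with extra 5 µM PC-3 D3A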
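Test system: Procaspase-3 D3A mutant; medium: Zinc-free HEPES/NaCl buffer with 0.01% Triton X-100 at pH 7.4; reagent: DEVD-pNA substrate; doses: one concentration, 8.5 µM nominal, 0.8% DMSO; times: 1 h preincubation plus 2 h reaction at 25 °C; signal: Epi-absorbance at 405 nm of released p-nitroaniline, 0 and 120 min; replicates: singlicate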
proCasp7 act – counter-screen: procaspase-7 (human) activation. P55210. recombinant procaspase-7, Ac-DEVD-pNA absorbance 405 nm; D23A/D198A/D206A triple mutant, cannot self-cleave; scale: DMSO 0, 5 µM enzyme 100. activation, % at 8.5 µM. 330,000 compounds, 0.093% hits;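 active = percent activation above the screen-wide mean plus 3 SD, cut at about 25% in these data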
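Replicates: singlicate. Assay system: Procaspase-7 triple mutant (PC-7 D3A). Signal: 405 nm absorbance of p-nitroaniline. Times: 1 h preincubation, 2 h reaction. Buffer or medium: Zinc-free HEPES pH 7.4 with 300 mM NaCl, 0.01% Triton X-100. Also added: DEVD-pNA substrate. Benchmarks: DMSO wells as 0%, DMSO with 5 µM added PC-7 as 100%.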
CaV13 FRET inh – Disruptors of the CACNA1D IQ motif to Ca2+-dependent inactivation inhibitor domain association, primary screening, Förster resonance energy transfer in intact living …; 340,000 compounds, 0.098% hits; AID 743397; inhibition, % at 12.3 µM; HEK cells, CFP/YFP FRET ICDI-IQ, plate reader, 10 min; percent FRET-ratio fall versus neutral wells;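 active = mean replicate inhibition of at least 30% and at least 1% of replicates passing that level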;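 also: 0% = median of the neutral control wells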
aDG conf – alpha-DG glycosylation activation, confirmation. shares compounds with aDG glyco up. Pro5-aDG cells, IIH6 AlphaLISA; scaled to LARGE-overexpressing B10 cells as 100%. activation, % at 10 µM (by protocol). 600 compounds, 17% hits. AID 651671;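 active = activation of at least 7% in one or more replicates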;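 also: cells exposed to compound for two days before detection; 0% = DMSO-treated Pro5 cells and 100% = DMSO-treated B10-LARGE cells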
* marks the source's active call; other numbers are inactive results; i = inactive; x = not tested or not shown. An excerpt weighted towards active compounds, which were near 1.1% of everything screened.

SMILES	GRK2 aptamer HTS	T cell modulator	aDG glyco up	proCasp3 act	proCasp7 act	CaV13 FRET inh	aDG conf
CCn1c(=O)c(C(=O)Nc2ccccc2)c(O)c2ccccc21	0	482	0	-7	2	-2	x
Cn1cc(CC(=O)Nc2ccc(Oc3cccnc3)cc2)c2ccccc21	x	x	x	x	x	-2	x
Cc1cccc(NC(=S)N(CCCN2CCCC2)Cc2cccn2Cc2ccc(Cl)cc2)c1	0	72	2.8*	0	-7	6	11*
COc1ccc(C(=O)NC(=S)N2CCCC2)cc1	1	400	0	0	-5	x	x
Cc1ccc(S(=O)(=O)Oc2ccc(N3C(=O)C4C5CCC(C5)C4C3=O)cc2)cc1 (stereo not drawn)	1	412	1	12	-2	4	x
CCOc1ccccc1NC(=S)N1C2CCC1CC(NC(=O)NC13CC4CC(CC(C4)C1)C3)C2 (stereo not drawn)	3	352	0	2	13	-8	x
Cc1cc(NC(=O)CSc2nc(-c3cccnc3)ccc2C#N)no1	0	303	0	-13	4	-3	x
COCC(=O)N(C)C[C@H]1Oc2ncc(Br)cc2C(=O)N([C@@H](C)CO)C[C@H]1C	x	x	0	x	x	-5	x
CCCCOc1ccc(C(=O)Nc2cccc(C)n2)cc1	4	89	6.3*	1	8	-8	-1
CC(C)Oc1cc(F)ccc1-c1cc(C(=O)Nc2ccc(C(C)C)cc2)[nH]n1	x	x	12*	x	x	-11	0
COCC(=O)N1CCN(C(=O)C(=O)c2cccc(C(F)(F)F)c2)CC1	x	x	x	x	x	-8	x
CC1(C(=O)Nc2ccc3c(c2)OCCO3)CSCC(=O)N1C1CC1 (stereo not drawn)	x	x	8.6*	x	x	-6	1
Fc1ccc2[nH]c3c(N4CCN(c5ccccc5)CC4)ncnc3c2c1	0	186	3	3	3	-7	x
Cc1cc(NC2=CC(=O)C(=O)c3ccccc32)no1	x	x	14*	x	x	-6	16*
CC(C)(C)n1nc(C2CC2)cc1NC(=O)Nc1ccccc1	x	x	x	x	x	-4	x
COc1ccc(CCN(C)C(=O)c2cc(-c3ccccc3)nc3ccc(C)cc23)cc1OC	0	283	7.8*	-2	6	x	0
CC(=O)c1c(C)[nH]c(C(=O)OCCCCN2C(=O)c3ccccc3C2=O)c1C	2	209	6.9*	9	7	-4	2
N#Cc1ccc(-c2nc3c4ccccc4ccn3c2CC2CCCCC2)cc1	x	x	22*	x	x	-5	7.2*
Cc1nnsc1C(=O)NNc1c(Cl)cccc1Cl	0	521	0	-3	-2	-4	x
N#Cc1ccc(-c2ccc3c(c2)OCO3)nc1SCC(=O)OCc1ccccc1	0	165	0	-22	-22	-4	x
COCc1cc(N2CCNC[C@H]2C)ccc1N1CCN(Cc2ccccc2)[C@H](C)C1	x	x	x	x	x	-6	x
COc1ccc(CCC(=O)OCC(=O)c2c(N)n(CC(C)C)c(=O)n(C)c2=O)cc1	5	573	6	-2	-5	-3	x
Clc1ccccc1Nc1nc(NCc2ccccc2)nc2ccsc12	x	x	6.4*	x	x	-5	0
O=C(CSc1nnc(Nc2ccccc2F)s1)NC1CC1	0	476	0	5	7	-2	x
Cc1cccc(Nc2nc(-c3c(C)nc4ccccn34)cs2)c1	0	266	4.4*	-20	-7	-6	4
SMILES	GRK2 aptamer HTS	T cell modulator	aDG glyco up	proCasp3 act	proCasp7 act	CaV13 FRET inh	aDG conf
CCOC(=O)c1sc(N(Cc2ccccc2)C(=O)CSc2nnc(C3CC3)n2N)nc1C	0	574	0	10	-5	-1	x
COc1cccc(Nc2nc(C(N)Cc3ccc(C(F)(F)F)cc3)cs2)n1 (stereo not drawn)	x	x	0	x	x	-10	x
CC(=O)N1c2ccccc2S(=O)(=O)c2c1ccc1ccccc21	x	x	13*	x	x	-7	0
Cc1oc(-c2ccc(Cl)cc2)nc1CN1CCCC(C(=O)NCCCN2CCOCC2)C1 (stereo not drawn)	0	461	1	3	-4	-3	x
O=C(COC(=O)c1ccc(S(=O)(=O)N2CCOCC2)cc1)Nc1nc(-c2ccccc2)cs1	1	281	6.2*	2	3	x	0
OCCc1ccc(O)cc1	0	548	0	-6	-8	-5	x
CN1C(=O)C(O)(C2CCCCCC2=O)c2ccccc21 (stereo not drawn)	0	551	0	-2	-5	-20	x
CCOC(=O)c1cc(-c2ccccc2)sc1NC(=O)C(C)OC(=O)c1ccncc1 (stereo not drawn)	4	238	0	-2	-2	-5	x
CC(=O)c1ccc(Nc2ccc(-c3ccccc3C)nn2)cc1	0	235	0	-2	-16	-5	x
O=C(Nc1ccc(-n2cc(Cl)cn2)cc1)c1ccncc1	1	279	2.8*	6	-1	-20	1
COc1ccccc1N1CCN(CCCn2c(=S)[nH]c3ccccc3c2=O)CC1	0	269	0	6	4	-4	x
O=C(OCC(=O)N1CCc2ccccc21)c1ccccc1F	0	635	0	3	3	-18	x
CC(C)c1ccc(-c2cc(C(=O)N3CCOCC3)c3cc(Br)ccc3n2)cc1	31	321	4.6*	2	5	-11	9.4*
CCOC(=O)CSc1ccc2nnc(-c3cccs3)n2n1	1	415	9.1*	-4	0	-7	0
C[C@H](CO)N1C[C@H](C)[C@@H](CN(C)C(=O)Nc2ccc3c(c2)OCO3)Oc2ccc(NS(=O)(=O)c3cn(C)cn3)cc2C1=O	3	401	6.4*	0	-9	-4	2
c1ccc2c(N3CCCCCC3)nc(-c3ccncc3)nc2c1	0	337	7.0*	-4	-4	x	0
Cc1ccc(C(=O)C2CCN(CC(=O)NCc3ccc(F)cc3)CC2)cc1	1	320	0	11	6	-4	x
